Activity calls are given as the source filed them. No cut-off for these calls is given here.
Columns and labels:
[1] = system: A-375; test: Induction of apoptosis in human A375 cells assessed as increase in Bax protein level after 24 hrs by Western blotting analysis; format: functional, cell-based
In short: (§1)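 Lysates from A375 cells exposed 24 h to 5 μM, or to a range of concentrations, immunoblotted with specific antibodies against Bcl-2, Bcl-xL, Bax, Bad, caspase-3 and PARP; actin probed as loading control; three separate experiments.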

[2] = Cytotoxicity against human skin fibroblasts assessed as cell survival at 5 uM after 24 hrs by MTT assay relative to control; design: species or system Skin fibroblast; conditions: read-out: Survival
In short: (§2)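 Cells exposed to agent at 5 µM for 24 h, then growth and viability measured by MTT assay. Survival given as percent of untreated control.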

[3] = system: A-375; test: Induction of apoptosis in human A375 cells assessed as increase in Bad protein level after 24 hrs by Western blotting analysis; format: functional, cell-based; in short: as §1
[4] = system: A-375; test: Cell cycle arrest in human A375 cells assessed as accumulation at sub-G1 phase after 24 hrs by propidium iodide staining-based flow cytometry (reference value: 7.7 +/- 0.1%); format: functional
[5] = system: A-375; test: Induction of apoptosis in human A375 cells at 5 uM after 24 hrs by AnnexinV-FITC/propidium iodide staining-based fluorimetric analysis (reference value: 2.6%); format: functional
[6] = system: A-375; test: Upregulation of p53 mRNA expression in human A375 cells at 5 uM after 24 hrs by RT-PCR analysis; format: functional, cell-based
In short: (§3)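 A375 cells treated 24 h at 5 μM; p53, p21, p27 and cyclin D1 transcripts quantified by qPCR, normalised to β-actin in each sample, compared with control.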

[7] = system: A-375; test: Cytotoxicity against human A375 cells assessed as cell survival after 12 to 24 hrs by MTT assay relative to control; format: functional, cell-based
In short: (§4)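 A375 cells seeded at 10,000 per well, attached overnight, then exposed in triplicate to 0, 1, 3 or 5 μM for 0, 12 or 24 h; viability by MTT absorbance versus untreated control; IC50 taken as mean of dose-response curves from three experiments.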

[8] = system: A549; test: Cytotoxicity against human A549 cells assessed as cell survival at 5 uM after 24 hrs by MTT assay relative to control; format: functional; conditions: A549, 24 h, read-out: Survival; in short: as §2
[9] = system: A-375; test: Induction of apoptosis in human A375 cells assessed as decrease in Bcl-XL protein level after 24 hrs by Western blotting analysis; format: functional, cell-based; in short: as §1
[10] = system: A-375; test: Induction of apoptosis in human A375 cells assessed as decrease in Bcl-XL protein level at 5 uM after 24 hrs by Western blotting analysis; format: functional, cell-based; in short: as §1
[11] = system: A-375; test: Downregulation of cyclin D1 mRNA expression in human A375 cells at 5 uM after 24 hrs by RT-PCR analysis; format: functional, cell-based; in short: as §3
[12] = system: Ca9-22; test: Cytotoxicity against human Ca9-22 cells assessed as cell survival at 5 uM after 24 hrs by MTT assay relative to control; format: functional; conditions: Ca9-22, 24 h, read-out: Survival; in short: as §2
[13] = system: A-375; test: Induction of apoptosis in human A375 cells assessed as increase in Bax protein level at 5 uM after 24 hrs by Western blotting analysis; format: functional, cell-based; in short: as §1
[14] = system: HEK-293T; test: Cytotoxicity against human 293T cells assessed as cell survival at 5 uM after 24 hrs by MTT assay relative to control; format: functional; conditions: read-out: Survival; in short: as §2
[15] = system: A-375; test: Cell cycle arrest in human A375 cells assessed as accumulation at G2/M phase after 24 hrs by propidium iodide staining-based flow cytometry (reference value: 15.2 +/- 0.6%); format: functional
[16] = system: A-375; test: Cell cycle arrest in human A375 cells assessed as accumulation at G1 phase after 24 hrs by propidium iodide staining-based flow cytometry (reference value: 65.3 +/- 0.1%); format: functional
[17] = system: A-375; test: Induction of apoptosis in human A375 cells assessed as increase in Bad protein level at 5 uM after 24 hrs by Western blotting analysis; format: functional, cell-based; in short: as §1
[18] = system: Escherichia coli; test: Binding affinity to Escherichia coli pBR322 DNA assessed as DNA unwinding at 10 to 1000 uM after 12 hrs by agarose gel electrophoresis
In short: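 Negatively supercoiled pBR322 plasmid (0.4 μg) incubated 12 h in TE buffer with increasing compound concentrations (0–1000 μM); samples run 2.5 h on 1% agarose gel; unwinding read as reduced mobility.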

[19] = system: A-375; test: Upregulation of p21 mRNA expression in human A375 cells at 5 uM after 24 hrs by RT-PCR analysis; format: functional, cell-based; in short: as §3
[20] = system: A-375; test: Cytotoxicity against human A375 cells assessed as cell survival at 1 to 5 uM by MTT assay relative to control; format: functional, cell-based; conditions: TDE = time-dependent effect; in short: as §4
[21] = system: B16; test: Cytotoxicity against mouse B16 cells assessed as cell survival at 5 uM after 24 hrs by MTT assay relative to control; format: functional; conditions: B16, 24 h, read-out: Survival; in short: as §2
[22] = system: A-375; test: Cytotoxicity against human A375 cells assessed as cell survival at 1 to 5 uM after 12 hrs by MTT assay relative to control; format: functional, cell-based; in short: as §4
[23] = system: A-375; test: Induction of apoptosis in human A375 cells assessed as decrease in Bcl-2 protein level at 5 uM after 24 hrs by Western blotting analysis; format: functional, cell-based; in short: as §1
[24] = system: A-375; test: Cell cycle arrest in human A375 cells assessed as accumulation at S phase after 24 hrs by propidium iodide staining-based flow cytometry (reference value: 11.8 +/- 0.1%); format: functional
[25] = Cytotoxicity against human RPMI7951 cells assessed as cell survival at 5 uM after 24 hrs by MTT assay relative to control; format: functional; conditions: RPMI-7951, 24 h, read-out: Survival; in short: as §2
[26] = system: A-375; test: Induction of apoptosis in human A375 cells assessed as cleavage of caspase-3 after 24 hrs by Western blotting analysis; format: functional, cell-based; in short: as §1
[27] = system: A-375; test: Cytotoxicity against human A375 cells assessed as cell survival at 5 uM after 24 hrs by MTT assay relative to control; format: functional; conditions: A-375, 24 h, read-out: Survival; in short: as §2
[28] = system: A-375; test: Induction of apoptosis in human A375 cells assessed as cleavage of PARP after 24 hrs by Western blotting analysis; format: functional, cell-based; in short: as §1
[29] = system: A-375; test: Induction of apoptosis in human A375 cells assessed as decrease in Bcl-2 protein level after 24 hrs by Western blotting analysis; format: functional, cell-based; in short: as §1
[30] = system: A-375; test: Upregulation of p27 mRNA expression in human A375 cells at 5 uM after 24 hrs by RT-PCR analysis; format: functional, cell-based; in short: as §3
[31] = system: A2058; test: Cytotoxicity against human A2058 cells assessed as cell survival at 5 uM after 24 hrs by MTT assay relative to control; format: functional; conditions: A2058, 24 h, read-out: Survival; in short: as §2

SMILES | viability at 24 h, 5 µM [2] | Activity [4] | Activity [5] | Activity [6] | Activity [7] | viability at 5 µM [8] | Activity [10] | Activity [11] | viability at 5 µM [12] | Activity [13] | viability at 5 µM [14] | Activity [15] | Activity [16] | Activity [17] | Activity [19] | Activity [20] | viability at 5 µM [21] | Activity [22] | Activity [23] | Activity [24] | further results
COc1cc2c(cc1OC/C=C\Cn1cc(-c3ccccc3)nn1)N=C[C@@H]1CCCN1C2=O | 87.7% | 8.9% | 23.1% | Active | Dose-dependent effect | 65.6% | Active | Active | 25.6% | Active | 74.1% | 2.2% | 83% | Active | Active | tde | 33.9% | inactive | Active | 5.9% | Activity [1]: Dose-dependent effect; Activity [3]: Dose-dependent effect; Activity [9]: Dose-dependent effect; Activity [18]: Active; viability at 5 µM [25]: 55.9%; Activity [26]: Dose-dependent effect; viability at 5 µM [27]: 22.4%; Activity [28]: Dose-dependent effect; Activity [29]: Dose-dependent effect; Activity [30]: Active; viability at 5 µM [31]: 45.7%
COc1ccc(-c2cn(C/C=C\COc3cc4c(cc3OC)C(=O)N3CCC[C@H]3C=N4)nn2)cc1 | 90.3% | 7.1% | 12.1% | Active | Dose-dependent effect | 98.2% | Active | Active | 55.5% | Active | 46.7% | 3.4% | 82.3% | Active | Active | tde | 62.8% | inactive | Active | 7.2% | viability at 5 µM [25]: 66.4%; viability at 5 µM [27]: 38.7%; Activity [30]: Active; viability at 5 µM [31]: 42%
COc1cc2c(cc1OC/C=C\Cn1cc(-c3ccccc3OC)nn1)N=C[C@@H]1CCCN1C2=O | 84.7% | 11.7% | 11.1% | Active | Dose-dependent effect | 102% | Active | Active | 105% | Active | 51.1% | 1.3% | 81.9% | Active | Active | tde | 66.3% | inactive | Active | 5.1% | viability at 5 µM [25]: 75.1%; viability at 5 µM [27]: 58.4%; Activity [30]: Active; viability at 5 µM [31]: 63.1%
COc1cccc(-c2cn(C/C=C\COc3cc4c(cc3OC)C(=O)N3CCC[C@H]3C=N4)nn2)c1 | 90.4% | 7.7% | 16.4% | Active | Dose-dependent effect | 100% | Active | Active | 50% | Active | 42.8% | 3.3% | 82.3% | Active | Active | tde | 74.2% | inactive | Active | 6.7% | viability at 5 µM [25]: 65.3%; viability at 5 µM [27]: 48.4%; Activity [30]: Active; viability at 5 µM [31]: 40.7%

Reference: ChEMBL document CHEMBL3091328, “Synthesis, DNA-binding abilities and anticancer activities of triazole-pyrrolo[2,1-c][1,4]benzodiazepines hybrid scaffolds” (Bioorg Med Chem Lett, 2013)
